This is an account of results in ChEMBL document CHEMBL1138267, “Identification of phosphinate dipeptide analog inhibitors directed against the Plasmodium falciparum M17 leucine aminopeptidase as lead antimalarial compounds” (J Med Chem, 2007).

Data set [1] concerns Plasmodium falciparum. In words: Antimalarial activity after 48 hrs against multidrug-resistant Plasmodium falciparum Dd2 by [3H]hypoxanthine uptake. Type of data set: functional, organism-based.
Data set [2] relates to Plasmodium falciparum. Nature of the data set: Antimalarial activity after 48 hrs against Plasmodium falciparum D10 by [3H]hypoxanthine uptake. Type of data set: functional, organism-based.
In data set [3] the test system is Plasmodium falciparum. In words: Antimalarial activity after 48 hrs against drug-sensitive Plasmodium falciparum 3D7 by [3H]hypoxanthine uptake. Type of data set: functional, organism-based.
The nature of data set [4]: Inhibition of Plasmodium falciparum recombinant M17 LAP. An outline of the steps:
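His-tagged PfLAP expressed in baculovirus-infected Sf9 cells and Ni-agarose purified. The enzyme was Co2+-activated (1 mM CoCl2, 50 mM Tris-HCl pH 8.0, 20 min) and H-Leu-NHMec hydrolysis was read at ex 370/em 460 nm, 37 °C. Ki came from Dixon plots of initial rates (26 nM enzyme, 2.5–100 µM substrate, 2.44–78.13 nM inhibitor). For time-dependent binding, Ki* came from steady-state progress curves (2 µM substrate, 19.53–312.5 nM).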

The test system of data set [5] is Plasmodium chabaudi. Nature of the data set: Antimalarial activity against Plasmodium chabaudi chabaudi in C57BL/6J mice (Mus musculus) assessed as parasitemia on day 11 at 2 mg, intraperitoneally twice daily for 7 days. In kind it is functional.
Data set [6] relates to Plasmodium chabaudi. Nature of the data set: Antimalarial activity against Plasmodium chabaudi chabaudi in C57BL/6J mice (Mus musculus) assessed as reduction of parasitemia on day 11 at 2 mg, intraperitoneally twice daily for 7 days relative to control. In kind it is functional. Further details: scale not given: the % may be the effect or the level left.
Data set [7] has as its system Mus musculus. In words: Toxicity in Plasmodium chabaudi chabaudi infected C57BL/6J mice (Mus musculus) at 2 mg, intraperitoneally twice daily after 7 days. In kind it is organism-based. The conditions noted are these: in vivo, ip, 168 h.
The subject of data set [8] is Mus musculus. In words: Toxicity in Plasmodium chabaudi chabaudi infected C57BL/6J mice (Mus musculus) at 0.1 mg, intraperitoneally twice daily after 4 days. In kind it is organism-based. As to conditions: in vivo, ip, 96 h.
Data set [9] concerns Plasmodium chabaudi. In words: Antimalarial activity against Plasmodium chabaudi chabaudi in C57BL/6J mice (Mus musculus) assessed as parasitemia on day 8 at 2 mg, intraperitoneally twice daily for 7 days. Type of data set: functional.
Data set [10] relates to Plasmodium chabaudi. In words: Antimalarial activity against Plasmodium chabaudi chabaudi in C57BL/6J mice (Mus musculus) assessed as parasitemia on day 14 at 0.1 mg, intraperitoneally for 4 days. In kind it is functional.

For `CC(C)C[C@H](CP(=O)(O)[C@H](N)CC(C)C)C(=O)O`, the IC50 in the data set with Plasmodium falciparum [1], in the data set with Plasmodium falciparum [2] and in the data set on Plasmodium falciparum [3] was more than 100 µM throughout. The Ki in data set [4] is 0.0973 µM.

On to `N[C@H](CCc1ccccc1)P(=O)(O)C[C@@H](Cc1ccccc1)C(=O)O`, for which the IC50 in the data set with Plasmodium falciparum [1] amounted to 20 µM; in the data set on Plasmodium falciparum [2], 46 µM; in the data set on Plasmodium falciparum [3], 24 µM. Moreover, the Ki in [4] was found to be 0.0132 µM. Further, the Activity in the data set with Plasmodium chabaudi [5] is 3.6%; in the data set on Plasmodium chabaudi [6], 92%; in the data set with Mus musculus [7], “Non-toxic”; with Mus musculus [8] it was “Non-toxic”.

As for `N[C@H](CCc1ccccc1)P(=O)(O)C[C@@H](Cc1ccc(O)cc1)C(=O)O`, the IC50 in the data set on Plasmodium falciparum [1] is 13 µM; in the data set with Plasmodium falciparum [2] it was 47 µM; in the data set with Plasmodium falciparum [3], 19 µM. Moreover, the Ki in data set [4] was found to be 0.0104 µM.

For `N[C@H](CCc1ccccc1)P(=O)(O)CCC(=O)O`, the IC50 in the data set on Plasmodium falciparum [1], with Plasmodium falciparum [2] and with Plasmodium falciparum [3] was more than 100 µM throughout. Further, the Ki in [4] is 0.525 µM.

Take `CC(C)C[C@H](NC(=O)[C@@H](O)[C@H](N)Cc1ccccc1)C(=O)O.Cl` [BESTATIN HYDROCHLORIDE]: the Activity is recorded as 29.7% in the data set on Plasmodium chabaudi [9], “Non-toxic” in the data set with Mus musculus [7] and “Non-toxic” in the data set on Mus musculus [8]. In addition, the IC50 in the data set on Plasmodium falciparum [1] is 12 µM; in the data set with Plasmodium falciparum [2], 11 µM; with Plasmodium falciparum [3], 8 µM. Further, the Ki in data set [4] came to 0.025 µM.

`CCN(CC)CCCC(C)Nc1ccnc2cc(Cl)ccc12` (stereo not given) [CHLOROQUINE]: the Activity in the data set on Plasmodium chabaudi [10] was 6.9%; in the data set with Mus musculus [7], “Non-toxic”; with Mus musculus [8], “Non-toxic”.

Usually IC50 stands for the midpoint of a concentration-inhibition curve. As a reminder, the Ki is the equilibrium dissociation constant of an inhibitor or competing ligand from its target.
